This is a sample that favours compounds with a hit; in the whole collection about 2% have one here.
PKA-R1A act: activators of PKA-R1A holoenzyme, primary screen, biochemical, fluorescence polarization, Cy5-IP20, bovine R1A, mouse PKAc; activation, % at 11.4 µM; 0.083% of 340,000 active; PKA-R1A dissociation; scaled: DMSO 0%, 113 µM cGMP 100%;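 active = percent activation above the mean of all tested compounds plus 3 SD, cut at about 19% in these data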;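 also: higher means more PKAc released from R1A so a rise in polarization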
dFosB act: activators of delta FosB homodimer, primary screen, biochemical, fluorescence polarization, TAMRA-CDK5 oligo, single point; Protein FosB (Mus musculus), P13346; purified delta FosB; percent of positive-control signal above neutral wells; activation, % at 25 µM; 0.99% of 340,000 active; AID 493131, 2011;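 active = mean activation above about 17%, with every replicate also reaching it, limit read from the data, passing the limit was not always enough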
NTR1 ag: agonists of human NTR1, primary screen, imaging, U2OS cells, beta-arrestin-GFP, high content; Neurotensin receptor type 1 (Homo sapiens), P30989; NTR1-U2OS beta-arrestin-GFP spot imaging, agonist mode; activation, % at 20 µM; 0.17% of 330,000 active;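 active = activation at or above 40% of the spot to cytoplasm intensity ratio, with at least 20 cells analyzed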;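 also: 0% = DMSO without peptide and 100% = 100 nM NTR1 peptide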
Target sequence (P30989 whole entry, looked up): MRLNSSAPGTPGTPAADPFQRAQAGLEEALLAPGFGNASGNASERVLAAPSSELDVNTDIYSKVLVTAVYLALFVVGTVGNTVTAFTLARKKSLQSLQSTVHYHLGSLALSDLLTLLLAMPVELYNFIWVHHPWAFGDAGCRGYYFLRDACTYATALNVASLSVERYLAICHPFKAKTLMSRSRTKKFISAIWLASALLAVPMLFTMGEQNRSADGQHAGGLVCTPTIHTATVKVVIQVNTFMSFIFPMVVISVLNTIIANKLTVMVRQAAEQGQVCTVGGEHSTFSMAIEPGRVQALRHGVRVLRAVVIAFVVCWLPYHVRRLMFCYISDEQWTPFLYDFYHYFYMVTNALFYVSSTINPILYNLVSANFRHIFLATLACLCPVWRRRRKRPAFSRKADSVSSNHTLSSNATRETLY
CAL PDZ FP-1: untagged CAL PDZ binding inhibitors, primary screen, biochemical, fluorescence polarization, HTS; AID 602252, 2012; inhibition, % at 24.9 µM; Golgi-associated PDZ and coiled-coil motif-containing protein (Homo sapiens), Q9HD26; purified CAL PDZ, TMR-peptide fluorescence polarization, 1 h; 0.92% of 300,000 active;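 active = mean inhibition of at least 30% with at least half of replicates also reaching 30%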;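 also: 0% = DMSO neutral control and 100% = excess unlabeled competitor peptide PRC23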
PKA-R2B act: activators of PKA-R2B holoenzyme, primary screen, biochemical, fluorescence polarization, Cy5-IP20, human | PKA-R2B holoenzyme dissociation; R2B truncated from residue 108, S112A mutant; 0% DMSO only, 100% 113 µM cGMP | activation, % at 11.4 µM | AID 504700, 2011 | 0.079% of 340,000 active | cAMP-dependent protein kinase catalytic subunit beta (Homo sapiens) + cAMP-dependent …;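 active = activation above a cutoff set at the mean over all compounds plus 3 SD, cut at about 18% in these data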;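 also: higher means more holoenzyme dissociation and a rise in polarization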
CAL PDZ FP-2: CAL PDZ peptide-binding inhibitors, primary screen, biochemical, fluorescence polarization, Cer-tagged CAL PDZ, HTS; inhibition, % at 20 µM; purified CAL PDZ, TMR-peptide fluorescence polarization, 1 h; 0.02% of 330,000 active;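 active = highest replicate inhibition of at least 40%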;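 also: plate controls were DMSO neutral control wells for no effect and unlabeled competitor peptide control wells for full effect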
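Control set: unlabelled peptide and DMSO controls / Material: purified CerCALP PDZ construct / Timing: 1 h incubation at room temperature before polarization reading / Doses: 20 µM, one dose / Detection: fluorescence polarization (mP)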
* = called active by the depositor; · = no result given; + = active, no number.

SMILES	PKA-R1A act	dFosB act	NTR1 ag	CAL PDZ FP-1	PKA-R2B act	CAL PDZ FP-2
O=C(CCNS(=O)(=O)/C=C/c1ccccc1)NCCc1c[nH]c2ccccc12	-1.4	-9.9	-0.5	-2.3	15.8	-0.7
O=C(COC(=O)CN1C(=O)c2ccccc2C1=O)Nc1ccccc1C(F)(F)F	1.1	·	·	·	8.4	·
CCN(CC(=O)NCc1cccs1)C(=O)c1ccc(S(=O)(=O)Nc2cccc(C)c2C)cc1	-10.6	-15.1	0.9	-1.2	1.8	-1.5
CCOC(=O)c1nnn(-c2ccc([N+](=O)[O-])cc2)c1C	9.3	4.3	0.8	-2.9	1.4	-0.2
CCCC(=O)Nc1cc(C(F)(F)F)ccc1N1CCOCC1	-2.9	-3.6	-1.8	34.8*	-4.2	0.5
COc1cc2[nH]c(=S)nc(NCCCOC(C)C)c2cc1OC	12.2	-7.5	1.1	42.0*	7.5	-1.7
COc1cccc(NC(=O)c2nnn(CC(=O)Nc3cc(C)cc(C)c3)c2N)c1	-1.5	3.6	1.2	-2.4	-2.4	-2.7
CCOC(=O)C1CC2=C(CCCC2=O)N(Cc2ccccc2)C1=O (centres undefined)	10.0	-3.9	·	-5.8	2.4	-1.3
O=C(Nc1ccccc1Cl)N1CCN(c2ccc3nnc(-c4ccccc4)n3n2)CC1	-3.9	-28.6	6.6	57.0*	-2.0	-4.7
Cc1ccc(NC(=O)C(NC2CCCC2)c2ccccc2)cc1Cl (centres undefined)	-19.7	0.8	8.0	57.9*	-13.4	-1.1
Cc1ccc(NC(=O)C2CC(=O)N(CCc3ccccc3)C2)cc1Cl (centres undefined)	-8.2	-3.4	1.7	80.1*	-4.1	-2.7
Cn1cc([N+](=O)[O-])c(C(=O)NCc2ccccc2)n1	8.4	7.5	-0.6	30.2*	-4.8	-0.4
COc1ccccc1C(CNC(=O)c1oc2ccccc2c1C)N1CCCC1 (centres undefined)	1.7	-10.1	0.0	-3.4	-8.4	-1.1
COc1cc(/C=C2\SC(N)=NC2=O)ccc1OCC(=O)Nc1ccc(C)cc1	-0.6	79.1*	-0.4	0.1	12.7	-2.5
CCN(CC)CCCN1C(=O)C(O)=C(C(=O)c2ccco2)C1c1ccc(OC(C)C)cc1 (centres undefined)	-10.7	-9.4	-2.9	87.8*	11.5	-1.8
CC(=O)c1ccccc1NC(=O)COC(=O)CCCN1C(=O)c2cccc3cccc(c23)C1=O	-1.1	-15.2	0.2	1.4	-3.5	-2.9
COc1ccc(Nc2nc(N3CCOCC3)nc(N3CCOCC3)n2)c(OC)c1	-10.0	-0.5	0.8	-2.1	-5.8	0.0
O=S(=O)(NCC1CCCO1)c1ccc(NS(=O)(=O)c2ccc(F)cc2)cc1 (centres undefined)	7.3	-3.7	-2.3	-0.5	-11.8	-0.8
Nc1nc(SCC(=O)c2ccc(Cl)cc2)c2ncn(C3OC(CO)C(O)C3O)c2n1 (centres undefined)	-2.0	-9.4	·	53.0*	-0.2	7.1
Cc1ccc(-c2csc3ncnc(SCC(=O)O)c23)cc1	1.8	-4.5	-1.2	-5.0	7.0	-2.3
Cc1ccnc(NC(=O)c2sc3cc(Cl)ccc3c2Cl)c1	-0.7	-1.3	-0.2	80.6*	-5.5	-1.3
COc1ccc(/C=C2\SC(=S)N(CCC(=O)Nc3cccc(O)c3)C2=O)cc1	-9.6	24.7*	10.2	·	-7.9	0.0
CCCCCn1nc(C(=O)N(CC)c2c(N)n(CCCC)c(=O)[nH]c2=O)c2ccccc2c1=O	1.2	-6.8	0.1	44.6*	5.1	4.2
COCC(C)n1c(C)cc(C(=O)COC(=O)c2nn(C)c(=O)c3ccccc23)c1C (centres undefined)	-1.9	-11.8	1.7	0.0	-8.6	-1.5
Cc1ccccc1C(=O)Nc1nnc(CC(=O)N/N=C/c2cn(Cc3ccccc3)c3ccccc23)s1	-0.4	-4.0	1.4	-5.9	-2.5	-1.6
SMILES	PKA-R1A act	dFosB act	NTR1 ag	CAL PDZ FP-1	PKA-R2B act	CAL PDZ FP-2
COc1cccc(CNC(=O)C(C)n2ccc3cc(S(=O)(=O)N4CCCC4)ccc32)c1 (centres undefined)	-0.7	-3.5	0.8	42.0*	-5.9	-1.3
COc1ccc(-n2nc(C(=O)NCC(=O)N3CCN(c4ccccc4F)CC3)c3ccccc3c2=O)cc1OC	10.3	-0.8	0.3	·	-2.0	-2.8
O=[N+]([O-])c1cc(S(=O)(=O)N2CCOCC2)ccc1NS(=O)(=O)c1ccccc1	-3.4	5.0	0.2	45.8*	1.8	-0.2
Cc1ccc(C(=O)N[C@H](C(=O)Nc2ccc(N3CCOCC3)cc2)C(C)C)cc1	-11.1	2.5	0.2	-5.4	-0.5	0.9
O=C(CSc1ncnc2ccccc12)NCCc1ccccc1	-6.8	-1.9	-0.9	44.8*	-3.9	11.5
CN(C)CCNc1ccc(CO)c2oc3ccc(O)cc3c(=O)c12	-4.8	25.6*	·	-1.6	-3.6	-0.2
CC(C(=O)NC(C)(C)C)N(C(=O)CS(=O)CC(=O)Nc1ccc(F)cc1)c1ccccc1F (centres undefined)	-6.1	-1.9	0.6	33.2*	-3.8	1.4
CC1=CC(=C(C#N)C#N)C=C(C)N1CCN1CCN(C(=O)Nc2cccc(Cl)c2)CC1	4.0	30.1*	-0.2	-0.8	-4.2	-1.3
CC(=O)NCC(=O)NNC1CC(=O)N(c2cccc(Cl)c2)C1=O (centres undefined)	-12.8	5.8	-0.9	-6.3	-2.1	-1.4
CCN(Cc1cnn(C)c1)C(=O)C1CCC(=O)N(CCc2ccc(OC)cc2)C1 (centres undefined)	12.4	-3.2	-0.2	85.9*	-1.7	-0.6
COCCNC(=O)c1cc2cc(Br)cc(Br)c2oc1=O	-1.1	-6.9	0.2	48.2*	2.5	-0.8
Cc1ccc(C(=O)NCc2ccc3c(c2)OCO3)cc1C	-2.4	-6.6	-0.6	-1.0	-5.3	-0.8
O=C(CSc1ncnc2ccccc12)NCCCO	-9.5	0.5	-1.0	2.6	-5.3	-0.6
